Reference: ChEMBL document CHEMBL4354812, “N-Benzyl/Aryl Substituted Tryptanthrin as Dual Inhibitors of Indoleamine 2,3-Dioxygenase and Tryptophan 2,3-Dioxygenase” (J Med Chem, 2019)
Calls of active or inactive are those of the source. No cut-off for these calls is given here.

What was measured:
[1] = tested on: Mus musculus; assay: In vivo blockade of kynurenine pathway in Kunming mouse implanted with mouse H22 cells assessed as increase in tryptophan level in serum at 45 mg/kg, po qd for 2 weeks by HPLC analysis; format: functional, organism-based
Procedure, shortened: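 H22 tumor-bearing Kunming mice received oral dosing once daily in 0.5% CMC-Na for 2 weeks. Serum Trp and Kyn were measured by HPLC on a C18 column with 15 mM sodium acetate (pH 3.6) containing 4% acetonitrile, UV detection at 280 and 360 nm. Kyn/Trp ratio calculated. n = 9–10/group.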

[2] = target: Tryptophan 2,3-dioxygenase (Homo sapiens, UniProt P48775); assay: Uncompetitive inhibition of recombinant human TDO expressed in Escherichia coli BL21 (DE3) assessed as assessed as inhibition constant using varying concentration of L-tryptophan as substrate by Dixon plot analysis
Procedure, shortened: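 Enzymatic assays of the kynurenine-forming reaction were run with varying L-Trp. Ki was derived by plotting [S]/V against inhibitor concentration [I], with inhibition type assigned from the graphical pattern.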

[3] = tested on: Mus musculus; assay: In vivo blockade of kynurenine pathway in C57BL/6 mouse implanted with mouse LLC cells assessed as decrease in kynurenine/tryptophan ratio in tumor at 45 mg/kg, po qd for 2 weeks by LC-MS analysis; format: functional, organism-based
Procedure, shortened: (§1)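 LLC tumor-bearing C57BL/6 mice received oral dosing once daily in 0.5% CMC-Na for 2 weeks. Tumors were dissected and Trp and Kyn measured by LC–MS on a C18 column with acetonitrile/0.1% formic acid gradient (5–80%), positive ion mode, m/z 205 (Trp) and 209 (Kyn), metronidazole internal standard. Kyn/Trp ratio calculated. n = 4–6/group.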

[4] = tested on: Rattus norvegicus; assay: In vivo inhibition of IDO1/2/TDO in Sprague-Dawley rat assessed as increase in tryptophan level in lung at 30 mg/kg, ig administered as single dose by LC-MS analysis; format: functional, organism-based
Procedure, shortened: (§2)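 Naive SD rats received a single ig dose of 30 mg/kg in 0.5% CMC-Na, with vehicle as control. Lungs were dissected and Trp and Kyn quantified by LC–MS, with the Kyn/Trp ratio calculated. n = 3–4 rats/group.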

[5] = tested on: H22; assay: Antitumor activity against mouse H22 cells implanted in Kunming mouse assessed as reduction in tumor weight at 45 mg/kg, po qd administered for 2 weeks and measured post-treatment relative to control; format: functional; design: scale not given: the % may be the effect or the level left
Procedure, shortened: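 Tumor cells (LLC, or H22 ascites cells after two intraperitoneal passages in Kunming mice) injected sc into the right forelimb at 2 × 10⁶ per mouse, in female 6–8-week C57BL/6 or Kunming mice. Oral dosing once daily began at 5 mm tumor diameter and continued 2 weeks. Vehicle was 0.5% CMC-Na. Volume was read by caliper every 2 days as long × short²/2. Tumors were weighed at sacrifice. n = 9–10/group.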

[6] = target: T1, Indoleamine 2,3-dioxygenase 2 (Homo sapiens) (UniProt Q6ZQW0); assay: Binding affinity to human IDO2 at 200 uM by STD NMR spectrometry analysis
T1 sequence (whole entry): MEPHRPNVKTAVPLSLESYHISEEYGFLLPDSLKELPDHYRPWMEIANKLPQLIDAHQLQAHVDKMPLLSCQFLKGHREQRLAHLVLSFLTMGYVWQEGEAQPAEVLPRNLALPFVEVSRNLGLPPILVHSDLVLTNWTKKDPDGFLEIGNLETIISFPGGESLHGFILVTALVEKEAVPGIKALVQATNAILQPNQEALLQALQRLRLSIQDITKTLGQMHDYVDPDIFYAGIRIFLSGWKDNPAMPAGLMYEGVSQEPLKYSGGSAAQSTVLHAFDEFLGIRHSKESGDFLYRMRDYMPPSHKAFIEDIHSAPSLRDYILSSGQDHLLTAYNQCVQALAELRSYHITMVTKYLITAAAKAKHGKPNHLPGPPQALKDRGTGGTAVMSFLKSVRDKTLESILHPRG

[7] = organism: Homo sapiens; assay: Inhibition of IDO1/TDO in IFNgamma-treated human HeLa cells assessed as T cell proliferation at 200 nM measured after 2 days in presence of IL-2, anti-CD3 and IFN-gamma by CFSE dye based flow cytometry analysis (reference value: 11.7 %); design: scale not given: the % may be the effect or the level left
Procedure, shortened: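 CFSE-labelled human PBMC lymphocytes (1 × 10⁶/well) were cocultured with HeLa cells (2 × 10⁵/well), a 5:1 ratio, in 150 U/mL IL-2, 100 ng/mL anti-CD3 and 60 ng/mL IFN-γ. Compound was tested at 40 nM, 200 nM, 500 nM or 1 μM. Proliferation was read by flow cytometry after 2 days, three independent experiments.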

[8] = tested on: Mus musculus; assay: In vivo blockade of kynurenine pathway in C57BL/6 mouse implanted with mouse LLC cells assessed as increase in tryptophan level in tumor at 45 mg/kg, po qd for 2 weeks by LC-MS analysis; format: functional, organism-based; procedure, shortened: as §1
[9] = tested on: Mus musculus; assay: In vivo blockade of kynurenine pathway in C57BL/6 mouse implanted with mouse LLC cells assessed as decrease in kynurenine level in tumor at 45 mg/kg, po qd for 2 weeks by LC-MS analysis; format: functional, organism-based; procedure, shortened: as §1
[10] = tested on: Mus musculus; assay: In vivo inhibition of IDO1/2/TDO in C57BL/6 mouse assessed as decrease in LPS-stimulated kynurenine pathway by measuring increase in serum tryptophan level at 60 mg/kg, ig pretreated for 24 hrs with Escherichia coli LPS followed by compound treatment measured at 12 hrs post-treatment by HPLC analysis; format: functional, organism-based
Procedure, shortened: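 C57BL/6 mice were given ip saline or E. coli LPS 5 mg/kg. 24 h later they received ig 60 mg/kg compound or 0.5% CMC-Na. Blood was taken at 1, 6, 12, 24 and 30 h after dosing. Serum Trp and Kyn were measured by HPLC and the Kyn/Trp ratio calculated. n = 3–5 mice/group.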

[11] = tested on: Rattus norvegicus; assay: In vivo inhibition of IDO1/2/TDO in Sprague-Dawley rat assessed as decrease in kynurenine level in lung at 30 mg/kg, ig administered as single dose by LC-MS analysis; format: functional, organism-based; procedure, shortened: as §2

Chain of Tryptophan 2,3-dioxygenase (P48775 whole entry): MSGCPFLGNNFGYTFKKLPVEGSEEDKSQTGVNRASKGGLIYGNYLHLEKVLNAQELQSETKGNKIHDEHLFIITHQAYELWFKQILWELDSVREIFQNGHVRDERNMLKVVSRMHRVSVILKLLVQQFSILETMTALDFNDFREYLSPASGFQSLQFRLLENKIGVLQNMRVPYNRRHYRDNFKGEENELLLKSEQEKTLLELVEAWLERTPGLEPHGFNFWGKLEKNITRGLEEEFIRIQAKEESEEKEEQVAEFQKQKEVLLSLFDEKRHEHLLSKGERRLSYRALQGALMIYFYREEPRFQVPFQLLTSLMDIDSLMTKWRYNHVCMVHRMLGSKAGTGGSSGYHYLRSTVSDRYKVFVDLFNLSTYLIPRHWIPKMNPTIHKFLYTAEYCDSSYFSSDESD

`CN1CCN(Cc2ccc3nc4n(c(=O)c3c2)-c2ccc(F)cc2C4=O)CC1` was tested, and the Activity [1] was “Active”, the Ki [2] was 310 nM and the Activity [3] was “Active”. For the same compound, the inhibition [4] was “Active”, the Activity [5] was 55.4% and the Activity [6] was “Active”. The Activity [7] was 39.8%, the Activity [8] was “inactive” and the Activity [9] was “Active”. For the same compound, the inhibition [10] was “Active” and the inhibition [11] was “Active”.
